Experimental data taken from ChEMBL document CHEMBL1124818, “Synthesis and cardiac electrophysiological activity of aryl-substituted derivatives of the class III antiarrhythmic agent sematilide. Potential class I/III agents” (J Med Chem, 1990).
Several values for one entry are separate records, joined by “and”; a condition that tells them apart may be missing. Identical values can stand only once.

Legend:
[1] = Percent change from control value for Vmax at 100 uM of the compound.
Method in brief: (§1)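 Microelectrode recording in Purkinje fibers; maximal depolarization rate (Vmax) measured at each test concentration, given as percent change from control, mean ± SEM; n per concentration may differ from APD experiments.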

[2] = Percent change from control value for Vmax at 10 uM of the compound.; method in brief: as §1
[3] = Percent change from control value for Vmax at 1 uM of the compound.; method in brief: as §1
[4] = Percent change from control value for Vmax at 30 uM of the compound.; method in brief: as §1
[5] = tested on: Cavia porcellus; experiment: Percent change in the mean time to first Ouabain-induced arrhythmia was determined in Guinea pig at a dose of 10 mg/kg; assay type: functional
Method in brief: (§2)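 Anesthetized guinea pigs, tracheal cannulation with room-air respiration, right jugular cannulated; 5 min equilibration, test agent intravenous, then 10 min later ouabain 40 μg/kg iv bolus plus 10 μg/kg/min infusion until arrhythmia. Percent change in mean time to first arrhythmia (n = 4-6) versus vehicle control (n = 3-4).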

[6] = species on record: Canis familiaris; experiment: Duration of action potential was determined in vitro in Canine Purkinje fibers at 100 uM concentration.; assay type: functional, Canis lupus familiaris, Purkinje fiber
Method in brief: (§3)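 Microelectrode recording in Purkinje fibers; action potential duration at 95% repolarization measured at each test concentration and expressed as percent change from control, mean ± SEM over the stated number of experiments.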

[7] = species on record: Canis familiaris; experiment: Duration of action potential was determined in vitro in Canine Purkinje fibers at 10 uM concentration.; assay type: functional, Canis lupus familiaris, Purkinje fiber; method in brief: as §3
[8] = species on record: Canis familiaris; experiment: Duration of action potential was determined in vitro in Canine Purkinje fibers at 1 uM concentration.; assay type: functional, Canis lupus familiaris, Purkinje fiber; method in brief: as §3
[9] = species on record: Canis familiaris; experiment: Duration of action potential was determined in vitro in Canine Purkinje fibers at 30 uM concentration.; assay type: functional, Canis lupus familiaris, Purkinje fiber; method in brief: as §3
[10] = Percent change from control value for Vmax at 0.1 uM of the compound.; method in brief: as §1
[11] = species on record: Canis familiaris; experiment: Duration of action potential was determined in vitro in Canine Purkinje fibers at 0.1 uM concentration.; assay type: functional, Canis lupus familiaris, Purkinje fiber; method in brief: as §3
[12] = species on record: Canis familiaris; experiment: Duration of action potential in vitro against Canine Purkinje fibers; at 1 uM concentration; assay type: functional, Canis lupus familiaris, Purkinje fiber; method in brief: as §3
[13] = species on record: Canis familiaris; experiment: Duration of action potential in vitro against Canine Purkinje fibers; at 100 uM concentration.; assay type: functional, Canis lupus familiaris, Purkinje fiber; method in brief: as §3
[14] = species on record: Canis familiaris; experiment: Duration of action potential in vitro against Canine Purkinje fibers; at 10 uM concentration.; assay type: functional, Canis lupus familiaris, Purkinje fiber; method in brief: as §3
[15] = species on record: Canis familiaris; experiment: Duration of action potential in vitro against Canine Purkinje fibers; at 30 uM concentration.; assay type: functional, Canis lupus familiaris, Purkinje fiber; method in brief: as §3
[16] = tested on: Canis familiaris; experiment: Antiarrhythmic efficacy in vivo against PES model; assay type: functional; conditions: Canis lupus familiaris, Heart
Method in brief: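 Conscious dogs 3-8 days after occlusion/reperfusion infarction (Karagueuzian method); programmed electrical stimulation induced two control arrhythmias before dosing, VF ended by DC countershock and sustained VT by burst pacing. After intravenous drug, reinduction attempted; efficacy counted when SVT/VF not inducible; per-dog effective dose recorded, non-responders to cumulative 10 mg/kg unless noted.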

[17] = tested on: Cavia porcellus; experiment: Percent change in the mean time to first Ouabain-induced arrhythmia was determined in Guinea pig at a dose of 3 mg/kg; assay type: functional; method in brief: as §2
[18] = tested on: Canis familiaris; experiment: Antiarrhythmic efficacy in vivo against Harris model; assay type: functional; conditions: Canis lupus familiaris, Heart
Method in brief: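 Conscious dogs studied 24 h after two-stage coronary occlusion infarction (Harris method), when ectopy exceeds 75%; test agent given intravenously. Efficacy counted as >30% decrease in ectopy; per-dog effective dose recorded, non-responders given cumulative 10 mg/kg unless otherwise noted.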

[19] = Percent change from control value for Vmax at 0.1 uM of the compound; method in brief: as §1
[20] = Percent change from control value for Vmax at 10 uM of the compound; method in brief: as §1
[21] = Percent change from control value for Vmax at 1 uM of the compound; method in brief: as §1
[22] = Percent change from control value for Vmax at 30 uM of the compound; method in brief: as §1
[23] = species on record: Canis familiaris; experiment: Duration of action potential was determined in vitro in Canine Purkinje fibers at 0.1 uM concentration; assay type: functional, Canis lupus familiaris, Purkinje fiber; method in brief: as §3
[24] = species on record: Canis familiaris; experiment: Duration of action potential was determined in vitro in Canine Purkinje fibers at 10 uM concentration; assay type: functional, Canis lupus familiaris, Purkinje fiber; method in brief: as §3
[25] = species on record: Canis familiaris; experiment: Duration of action potential was determined in vitro in Canine Purkinje fibers at 1 uM concentration; assay type: functional, Canis lupus familiaris, Purkinje fiber; method in brief: as §3
[26] = species on record: Canis familiaris; experiment: Duration of action potential was determined in vitro in Canine Purkinje fibers at 30 uM concentration; assay type: functional, Canis lupus familiaris, Purkinje fiber; method in brief: as §3
[27] = species on record: Canis familiaris; experiment: Duration of action potential in vitro against Canine Purkinje fibers, at 10 uM concentration.; assay type: functional, Canis lupus familiaris, Purkinje fiber; method in brief: as §3
[28] = species on record: Canis familiaris; experiment: Duration of action potential in vitro against Canine Purkinje fibers, at 30 uM concentration.; assay type: functional, Canis lupus familiaris, Purkinje fiber; method in brief: as §3
[29] = Percent change from control value for Vmax at 3 uM of the compound.; method in brief: as §1
[30] = species on record: Canis familiaris; experiment: Duration of action potential in vitro against Canine Purkinje fibers; at 3 uM concentration; assay type: functional, Canis lupus familiaris, Purkinje fiber; method in brief: as §3
[31] = tested on: Cavia porcellus; experiment: Percent change in the mean time to first Ouabain-induced arrhythmia was determined in Guinea pig at 10 mg/kg dose; assay type: functional; method in brief: as §2
[32] = species on record: Canis familiaris; experiment: Duration of action potential in vitro against Canine Purkinje fibers, at 100 uM concentration.; assay type: functional, Canis lupus familiaris, Purkinje fiber; method in brief: as §3
[33] = species on record: Canis familiaris; experiment: Duration of action potential in vitro against Canine Purkinje fibers, at 3 uM concentration.; assay type: functional, Canis lupus familiaris, Purkinje fiber; method in brief: as §3

SMILES | Delta Vmax [2] [%] | Delta Vmax [3] [%] | Delta Vmax [4] [%] | Delta Vmax [10] [%] | Change ([5]; dose 10 mg/kg) [%] | Delta APD95 [7] [%] | Delta APD95 [8] [%] | Delta APD95 [9] [%] | Delta APD95 [11] [%] | Delta APD95 [12] [%] | ED50 [16] [mg/kg] | also measured
CCN(CC)CCN(C(=O)c1ccc(NS(C)(=O)=O)cc1)c1ccccc1.Cl | -12 | -3 | -20 | -4 | -9 | 52 | 18 | 38 | 4 | – | – | Delta Vmax [1]: -39%; Delta APD95 [6]: 45%
CCN(CC)CCN(C(=O)c1ccc(NS(C)(=O)=O)cc1)c1c(C(C)C)cccc1C(C)C.Cl | -11 | 1 | – | – | – | 22 | 21 | – | – | – | 1 | Change [17]: 22%; ED50 [18]: 10 mg/kg
CCN(CC)CCN(C(=O)c1ccc(NS(C)(=O)=O)cc1)c1c(C)cccc1C.Cl | -3 | -2 | -6 | -4 | -8 | 30 | 10 | 40 | 7 | – | – | –
CCc1ccc(N(CCN(CC)CC)C(=O)c2ccc(NS(C)(=O)=O)cc2)cc1.Cl | 4 | 8 | -6 | 5 | 20 | 70 | 51 | 62 | 12 | – | – | –
CCN(CC)CCN(C(=O)c1ccc(NS(C)(=O)=O)cc1)c1ccc(NS(C)(=O)=O)cc1 | – | – | – | – | 22 | – | – | – | – | – | – | Delta Vmax [19]: -4%; Delta Vmax [20]: -3%; Delta Vmax [21]: -2%; Delta Vmax [22]: -6%; Delta APD95 [23]: 7%; Delta APD95 [24]: 30%; Delta APD95 [25]: 10%; Delta APD95 [26]: 40%
CCN(CC)CCN(C(=O)c1ccc(NS(C)(=O)=O)cc1)c1ccc(Cl)cc1 | -8 | 2 | -20 | 3 | 18 | 64 | 34 | 60 | 9 | – | – | –
CCN(CC)CCN(C(=O)c1ccc(NS(C)(=O)=O)cc1)c1ccc(OC)cc1.O=C(O)/C=C/C(=O)O | -3 | -3 | -8 | 0 | 15 | 82 | 35 | 66 | 8 | – | – | –
O=C(NCC1CCCCN1)c1cc(OCC(F)(F)F)ccc1OCC(F)(F)F (stereo not given) [FLECAINIDE] | -30 | -6 | – | 2 | – | – | – | – | -3 | -15 | 1 | Delta Vmax [29]: -11%; Change [17]: 51%; Delta APD95 [14]: -47%; Delta APD95 [30]: -35%; ED50 [18]: 1 mg/kg
CCN(CC)CC(=O)Nc1c(C)cccc1C [LIDOCAINE] | 1 | 2 | – | – | 30 | -25 | -7 | – | – | – | – | –
C=C[C@H]1CN2CC[C@H]1C[C@@H]2[C@@H](O)c1ccnc2ccc(OC)cc12 [QUINIDINE] | – | -1 | -23 | 0 | – | -4 | 4 | -17 | 2 | – | 1 | Change [31]: 28%; Delta APD95 [6]: -14%; ED50 [18]: 10 mg/kg
CCN(CC)CCNC(=O)c1ccc(NS(C)(=O)=O)cc1 [SEMATILIDE] | 0 | 0 | – | 2 | – | – | – | – | 0 | 6 | 1 | Delta Vmax [1]: 0%; Delta APD95 [32]: 66%; Delta APD95 [27]: 33%; Delta APD95 [28]: 51%; Delta APD95 [33]: 14%

Continued, in another order:

Delta Vmax [2] [%] | Delta Vmax [3] [%] | Delta Vmax [4] [%] | Delta Vmax [10] [%] | SMILES | Change ([5]; dose 10 mg/kg) [%] | Delta APD95 [7] [%] | Delta APD95 [8] [%] | Delta APD95 [9] [%] | Delta APD95 [11] [%] | Delta APD95 [12] [%] | ED50 [16] [mg/kg] | also measured
-13 | -2 | -34 | 6 | CCN(CC)CC(NC(=O)c1ccc(NS(C)(=O)=O)cc1)c1ccccc1.Cl (stereo not given) | 61 | – | – | – | 4 | 21 | – | Delta Vmax [1]: -76%; Delta APD95 [13]: -20%; Delta APD95 [14]: -2%; Delta APD95 [15]: -12%
-13 | -5 | -16 | 2 | CCN(CC)CCN(C(=O)c1ccc(NS(C)(=O)=O)cc1)c1cccc2ccccc12.Cl | -25 | – | – | – | 10 | 51 | 1 | Delta Vmax [1]: -42%; Change [17]: 8%; Delta APD95 [13]: 26%; Delta APD95 [14]: 64% and 37%
-12 | -4 | -15 | -4 | CCN(CC)C(CNC(=O)c1ccc(NS(C)(=O)=O)cc1)c1ccccc1 (stereo not given) | -13 | – | – | – | 11 | 40 | – | Delta APD95 [27]: 46%; Delta APD95 [28]: 52%
-4 | -2 | -7 | 1 | CCN(CC)C(CNC(=O)c1ccc(NS(C)(=O)=O)cc1)c1cccc2ccccc12 (stereo not given) | 0 | – | – | – | 4 | 29 | – | Delta APD95 [27]: 34%; Delta APD95 [28]: 29%
– | -20 | – | -3 | CCN(CC)CC(NC(=O)c1ccc(NS(C)(=O)=O)cc1)c1cccc2ccccc12 (stereo not given) | – | – | – | – | 14 | 10 | 1 | Change ([5]; dose 3 mg/kg, in the assay text read “3 mg/kg” for “10 mg/kg”): 70%; Delta APD95 [27]: -14%; ED50 [18]: 2 mg/kg
